Test results: ChEMBL document CHEMBL3588765, “Synthesis and molecular docking of 1,2,3-triazole-based sulfonamides as aromatase inhibitors” (Bioorg Med Chem, 2015)
In brackets after ≈: the same amount, converted by molar mass.

Tests used:
Vero = assay: Cytotoxicity against african green monkey Vero cells after 4 days by green fluorescent protein detection method; format: cell-based; conditions: Chlorocebus sabaeus, 96 h
Aromatase = target: T1, Aromatase (Homo sapiens, UniProt P11511); assay: Inhibition of CYP19 (unknown origin) using O-benzyl fluorescein benzyl ester substrate preincubated for 10 mins by fluorimetric analysis relative to control
T1 sequence (P11511 whole entry): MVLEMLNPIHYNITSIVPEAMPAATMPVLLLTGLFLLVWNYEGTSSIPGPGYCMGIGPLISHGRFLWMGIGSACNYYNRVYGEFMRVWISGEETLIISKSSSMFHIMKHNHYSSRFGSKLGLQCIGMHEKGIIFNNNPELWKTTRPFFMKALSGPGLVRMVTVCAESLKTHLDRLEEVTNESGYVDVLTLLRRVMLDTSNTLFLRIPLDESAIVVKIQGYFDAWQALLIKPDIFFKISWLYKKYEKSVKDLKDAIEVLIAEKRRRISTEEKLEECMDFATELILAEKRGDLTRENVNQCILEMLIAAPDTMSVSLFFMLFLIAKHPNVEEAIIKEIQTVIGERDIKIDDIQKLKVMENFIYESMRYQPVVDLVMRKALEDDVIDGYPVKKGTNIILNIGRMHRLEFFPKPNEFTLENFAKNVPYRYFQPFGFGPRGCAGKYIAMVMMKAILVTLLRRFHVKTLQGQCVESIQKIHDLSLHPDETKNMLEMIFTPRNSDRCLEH
In short: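 CYP19 was assayed with dibenzylfluorescein (DBF) as substrate. DBF is dealkylated by the enzyme and hydrolysed to fluorescein. Cofactor mix was 50 mM phosphate buffer pH 7.4 with an NADPH-generating system (NADP⁺, glucose-6-phosphate, MgCl₂, glucose-6-phosphate dehydrogenase). This mix was preincubated 10 min at 37 °C. Enzyme/substrate mixture (16 pmol/mL CYP19 stock, 0.2 mM DBF stock) and test sample were then added.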

[1] = Selectivity index, ratio of IC50 for african green monkey Vero cells to IC50 for CYP19 (unknown origin)
In short: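 Selectivity index was calculated as the IC₅₀ in GFP-Vero cells (4-day fluorescence assay) divided by the IC₅₀ in the DBF-based CYP19 fluorescence assay.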

[2] = Solubility of the compound in phosphate buffer at pH 7.4 medium; format: physicochemical

SMILES	IC50 (Vero) [mg/L]	IC50 (Aromatase) [µM]	Ratio IC50 [1]	solubility [2]
O=c1ccc2ccc(OCc3cn(-c4ccc(S(=O)(=O)NCCc5ccccc5)cc4)nn3)cc2o1	> 50	> 12.5		
O=c1cc(OCc2cn(-c3ccc(S(=O)(=O)NCCc4ccccc4)cc3)nn2)c2ccccc2o1	> 50	1.8	>55.27	
COc1ccc(CCNS(=O)(=O)c2ccc(-n3cc(-c4ccccc4)nn3)cc2)cc1OC	> 50	4.6	>23.4	
COc1ccc(CCNS(=O)(=O)c2ccc(-n3cc(COc4ccc([N+](=O)[O-])cc4)nn3)cc2)cc1OC	> 50	2.7	>34.32	
O=S(=O)(NCCc1ccccc1)c1ccc(-n2cc(-c3ccccc3)nn2)cc1	> 50	> 12.5		
O=S(=O)(NCCc1ccccc1)c1ccc(-n2cc(COc3ccccc3)nn2)cc1	> 50	9.4	>12.24	
O=S(=O)(NCCc1ccccc1)c1ccc(-n2cc(COc3cccc4ccccc34)nn2)cc1	> 50	3.4	>30.35	
O=S(=O)(NCCc1ccccc1)c1ccc(-n2cc(COc3ccc4ccccc4c3)nn2)cc1	> 50	1.3	>79.37	
Cc1ccc(OCc2cn(-c3ccc(S(=O)(=O)NCCc4ccccc4)cc3)nn2)cc1	> 50	8	>13.93	
O=Cc1ccc(OCc2cn(-c3ccc(S(=O)(=O)NCCc4ccccc4)cc3)nn2)cc1	> 50	7.9	>13.68	
O=[N+]([O-])c1ccc(OCc2cn(-c3ccc(S(=O)(=O)NCCc4ccccc4)cc3)nn2)cc1	> 50	2.9	>35.96	
Cc1ccccc1OCc1cn(-c2ccc(S(=O)(=O)NCCc3ccccc3)cc2)nn1	> 50	3.4	>32.79	
CC(=O)c1ccccc1OCc1cn(-c2ccc(S(=O)(=O)N3CCc4ccccc4C3)cc2)nn1	> 50	> 12.5		
O=c1cc(OCc2cn(-c3ccc(S(=O)(=O)N4CCc5ccccc5C4)cc3)nn2)c2ccccc2o1		> 12.5		
COc1cc2c(cc1OC)CN(S(=O)(=O)c1ccc(-n3cc(COc4ccccc4C)nn3)cc1)CC2	> 50	> 12.5		
COc1cc2c(cc1OC)CN(S(=O)(=O)c1ccc(-n3cc(COc4ccccc4C(C)=O)nn3)cc1)CC2		> 12.5		
COC(=O)c1ccccc1OCc1cn(-c2ccc(S(=O)(=O)N3CCc4cc(OC)c(OC)cc4C3)cc2)nn1		> 12.5		
COc1cc2c(cc1OC)CN(S(=O)(=O)c1ccc(-n3cc(COc4ccc([N+](=O)[O-])cc4)nn3)cc1)CC2	> 50	> 12.5		
COc1cc2c(cc1OC)CN(S(=O)(=O)c1ccc(-n3cc(COc4cc(C=O)ccc4OC)nn3)cc1)CC2	> 50	> 12.5		
O=c1ccc2ccc(OCc3cn(-c4cccc(S(=O)(=O)N5CCc6ccccc6C5)c4)nn3)cc2o1	91.5 (≈ 178 µM)			Insoluble
O=c1cc(OCc2cn(-c3cccc(S(=O)(=O)N4CCc5ccccc5C4)c3)nn2)c2ccccc2o1	> 50	> 12.5		
COc1cc2c(cc1OC)CN(S(=O)(=O)c1cccc(-n3cc(COc4ccc5ccc(=O)oc5c4)nn3)c1)CC2	> 50	0.2	>435.09	
COc1cc2c(cc1OC)CN(S(=O)(=O)c1cccc(-n3cc(COc4cc(=O)oc5ccccc45)nn3)c1)CC2	86.3 (≈ 150 µM)	1.8	48	
Cc1c2ccncc2c(C)c2c1[nH]c1ccccc12 [ELLIPTECINE]	1.94 (≈ 7.88 µM)			
